# Key:
# Type in all cases: functional, cell-based
# [1] = test system: MDA-MB-435; test: Cytotoxicity against human MDA-MB-435 cells assessed as cell viability after 72 hrs by commercial absorbance assay; details: MDA-MB-435, 72 h
# In short: (§1)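 Cells from ATCC grown at 37°C, 5% CO₂ in RPMI 1640 with 10% FBS, penicillin 100 units/mL and streptomycin 100 µg/mL. Log-phase cells were trypsinized, washed twice, seeded at 5,000/well and incubated overnight. Samples in DMSO were added at 20, 4, 0.8, 0.16 and 0.032 µM (0.5% DMSO) for 72 h at 37°C. Viability was read by CellTiter 96 AQueous One absorbance; IC₅₀ relative to DMSO control.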
# [2] = test system: MDA-MB-231; test: Cytotoxicity against human MDA-MB-231 cells assessed as cell viability after 72 hrs by commercial absorbance assay; details: MDA-MB-231, 72 h; in short: as §1
# [3] = test system: OVCAR-3; test: Cytotoxicity against human OVCAR3 cells assessed as cell viability after 72 hrs by commercial absorbance assay; details: OVCAR-3, 72 h; in short: as §1
Structure (SMILES),IC50 [1] [µM],IC50 [2] [µM],IC50 [3] [µM]
C[C@@]12CC[C@@H]3C(=C[C@H]4OC(=O)[C@]5(C)[C@H]4[C@]34CCC5(O)OC4)[C@]1(O)OC[C@H]2O,1.25,7.3,7.55
C[C@]12C(=O)O[C@@H]3C[C@@]4(O)c5occc5C(=O)C[C@H]4C4(CCC1(O)OC4)[C@@H]32 (stereo partly specified),6.16,8.94,10.5
COc1cc2c(c3occc13)C[C@H]1OC(=O)[C@]3(C)[C@H]1[C@@]21CO[C@](O)(C1)[C@@H]3O,> 20,> 20,> 20
C[C@]12C(=O)O[C@@H]3C[C@@H]4[C@@H](CCC5=CC(=O)O[C@@H]54)C4(CCC1(O)OC4)[C@@H]32 (stereo partly specified),> 20,> 20,> 20
C[C@]12C(=O)O[C@@H]3C[C@H]4c5occc5C(=O)C[C@H]4[C@@]4(COC1(O)C[C@@H]4O)[C@@H]32,6.44,10.8,18.7
CC[C@]1(O)C[C@@H]2CN(CCc3c([nH]c4ccccc34)[C@@](C(=O)OC)(c3cc4c(cc3OC)N(C)[C@H]3[C@@](O)(C(=O)OC)[C@H](OC(C)=O)[C@]5(CC)C=CCN6CC[C@]43[C@@H]65)C2)C1 [VINBLASTINE],0.00049,0.00878,0.00182
COc1cc2c(c3occc13)C[C@H]1OC(=O)[C@]3(C)[C@H]1[C@@]21CO[C@](O)(C1)[C@H]3O,> 20,> 20,> 20
C[C@]12C(=O)O[C@@H]3C[C@H]4c5occc5C(=O)C[C@H]4C4(CCC1(O)OC4)[C@@H]32 (stereo partly specified),> 20,> 20,> 20
COc1cc2c(c3occc13)C[C@H]1OC(=O)[C@]3(C)[C@H]1C21CCC3(O)OC1 (stereo partly specified),> 20,> 20,> 20
C[C@]12C(=O)O[C@@H]3C[C@H]4C5=C(CC[C@H]4[C@@]4(CCC1(O)OC4)[C@@H]32)C(=O)CO5,0.66,0.67,1.05
C[C@@]12CC[C@@H]3C(=C[C@H]4OC(=O)[C@]5(C)[C@H]4[C@]34CCC5(O)OC4)[C@@H]1OC[C@H]2O,1.65,3.74,4.12
C[C@]12C(=O)O[C@@H]3Cc4c(ccc5ccoc45)C4(CCC1(O)OC4)[C@@H]32 (stereo partly specified),> 20,> 20,17.8

# Reference: ChEMBL document CHEMBL3580583, “17-Norpimaranes and (9βH)-17-Norpimaranes from the Tuber of Icacina trichantha” (J Nat Prod, 2015)
